NF-kB expr up = raises NF-kB expression in human neuronal cells | NF-kB reporter expression; stronger effect = higher value | fold change at 12.5 µM | 1.6% of 190,000 active | AID 1239; in the data active = fold change above about 3.3
FLuc inh counter = counter-screen for luciferase assay inhibitors: firefly luciferase inhibition; inhibition, % at 10 µM; ATPLite firefly luciferase biochemical luminescence, 10 min; 1.5% of 200,000 active;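 active = inhibition above about 50% when tested at 10 µM, limit read from the data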
Target sequence (P08659 whole entry, looked up): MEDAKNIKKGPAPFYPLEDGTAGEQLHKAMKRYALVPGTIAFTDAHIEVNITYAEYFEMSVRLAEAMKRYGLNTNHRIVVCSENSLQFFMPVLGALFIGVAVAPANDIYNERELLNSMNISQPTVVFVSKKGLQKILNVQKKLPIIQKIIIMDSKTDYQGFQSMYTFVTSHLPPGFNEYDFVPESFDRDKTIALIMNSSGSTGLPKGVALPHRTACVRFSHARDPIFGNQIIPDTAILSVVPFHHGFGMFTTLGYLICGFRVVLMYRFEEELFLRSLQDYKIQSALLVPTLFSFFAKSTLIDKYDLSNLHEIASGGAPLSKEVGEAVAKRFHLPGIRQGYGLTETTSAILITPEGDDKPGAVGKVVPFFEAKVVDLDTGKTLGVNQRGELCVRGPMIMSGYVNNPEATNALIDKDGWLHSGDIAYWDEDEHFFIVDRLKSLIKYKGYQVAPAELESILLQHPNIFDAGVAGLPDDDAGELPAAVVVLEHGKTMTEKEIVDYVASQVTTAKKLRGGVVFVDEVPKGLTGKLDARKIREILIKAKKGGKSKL
APP 5'UTR act = APP 5'UTR luciferase reporter activation | SH-SY5Y APP 5'UTR luciferase reporter, luminescence; zero percent = DMSO vehicle wells | activation, % at 2 µM | 1% of 190,000 active | AID 1276;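 active = activation above a set limit, based on mean plus 3 SD of controls, cut at about 140% in these data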
Pf gamet viab = P. falciparum stage V gametocyte viability inhibition; 0.065% of 150,000 active; P. falciparum stage V gametocytes, ATP luminescence, 24 h; inhibition, % at 10.9 µM;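 active = inhibition above the mean plus 3 SD of compounds within the control limits, set per campaign, cut at about 38% in these data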;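 note: 0% = DMSO wells and 100% = medium only without gametocytes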
STAT1 act = activators of IFN-gamma induced STAT1 signaling | NIH 3T3 STAT1-luciferase reporter, luminescence; 100% = IFN-gamma alone, no compound | activation (% of control), % at 5.5 µM | 2.6% of 200,000 active | AID 932;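 active = activation above the screen-wide mean activation plus 3 SD, cut at about 130% in these data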;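 note: raw ratio to IFN-gamma control signal so 100% means no change and 0% no light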
FLuc act counter = firefly luciferase counter-screen for stimulation assays; ATPlite luciferase biochemical, luminescence, 10 min; 0 = ATP-free wells, 1 = DMSO control; AID 1027; 200,000 tested, under 10 active; P08659; activation factor at 10 µM;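 active = luciferase activation factor, scaled between plate controls, of at least 2 with compound at 10 µM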
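assay system = Luciferase/luciferin detection reagent, cell-free biochemical luciferase assay | also added = ATP substrate | times = 10 min post-reagent at room temperature | measured by = luminescence from luciferase reaction | measure = luciferase activation, seen as luminescence increase over controls | benchmarks = low control with PBS replacing ATP, high control enzyme plus ATP without compound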
Starred values were filed as active, the others as inactive; · = no result shown. Most compounds without a hit are left out; they make up all but 3.5% or so of the library.

SMILES	NF-kB expr up	FLuc inh counter	APP 5'UTR act	Pf gamet viab	STAT1 act	FLuc act counter
COc1cc(SC)ccc1C(=O)Nc1nccs1	1	92*	190*	-18	70	0.1
Cc1cc(C(=O)Nc2sc(C)c(-c3ccc(F)cc3)c2C(N)=O)no1	0.86	40	51	·	161*	0.6
CC(=O)c1ccc(NC(=O)C(C)OC(=O)COc2ccc(C#N)cc2)cc1 (centres undefined)	1	-5	1	3	100	1.1
COc1ccccc1N/C=C/c1onc(C)c1[N+](=O)[O-]	1.5	59*	142*	-26	29	0.4
O=[N+]([O-])c1cccc(-c2ccc(SCc3ccccn3)nn2)c1	1.9	11	33	9	135*	0.9
O=C(OCc1ccccc1F)c1ccc2c(c1)-c1ccccc1C2=O	4.1*	2	26	·	108	1
CCCCOC(=O)Nc1ccc(C(=O)OC)cc1	1.9	1	59	-25	125	1
COc1ccc(/C=N/c2c(-c3ccco3)nc3ccccn23)cc1OC	0.89	80*	-14	-21	117	0.2
Cc1ccc(C2=NN(C(=S)Nc3ccccc3)C(c3ccco3)C2)cc1 (centres undefined)	2.8	-5	89	·	134*	1
CCn1c(C)cc(/C=C2/SC(=S)N(CC(=O)O)C2=O)c1C	1.1	80*	-4	17	76	0.2
Cc1ccc(SCc2nc(-c3ccccn3)no2)cc1	1.7	4	37	1	125	1
Cc1cccc(OCC(=O)N/N=C2/SCC(=O)N2Cc2ccco2)c1	0.92	-6	-4	-1	109	1.1
Cc1cc(C)c(C#N)c(SCc2nc3ccccc3c(=O)[nH]2)n1	2.5	38	153*	28	113	0.6
C(=C\c1nnc2c3ccccc3ncn12)/c1ccccc1	3.2	17	-73	-13	148*	0.8
NNc1nc2c(F)cccc2s1	1.2	-3	142*	2	146*	1
COc1ccc2nc(NC(=O)c3ccc4ncsc4c3)sc2c1	1.6	36	116	·	142*	0.6
COc1ccc(/C=N/NC(=O)c2ccco2)cc1OCc1ccccc1	·	·	·	18	·	·
O=C(CSc1nnc(C2CC2)n1-c1ccccc1)Nc1ccc(N2CCOCC2)cc1	0.96	4	2	·	92	1
CN(C)c1ccc(NC(=S)NC(=O)/C=C/c2ccc(Cl)cc2)cc1	1.8	2	69	20	142*	1
CN1CCN(C(=O)CC2C(=O)NCCN2Cc2ccc(-c3ccccc3)cc2)CC1 (centres undefined)	1.1	-4	-5	2	103	1
CCCCCC(=O)N1CC2(C)CN(C(=O)CCCCC)CC(C)(C1)C2=O	1.1	-7	-18	0	103	1.1
Nc1ccc(-c2nc3ncccc3o2)c(Cl)c1	2.7	72*	96	-4	145*	0.3
CC12CC(c3ccccc3O1)C(C(=O)NCc1ccccc1)C(=O)N2 (centres undefined)	1	-2	-10	·	105	1
CC1CCCC(C)N1CC(O)Cn1c2ccccc2c2ccccc21 (centres undefined)	·	·	·	-9	·	·
CN(C)c1oc(/C=C/c2ccccc2)nc1C#N	2.1	0	62	-16	138*	1
SMILES	NF-kB expr up	FLuc inh counter	APP 5'UTR act	Pf gamet viab	STAT1 act	FLuc act counter
O=C(NCCC1=CCCCC1)NC12CC3CC(CC(C3)C1)C2	1.4	4	173*	·	144*	1
CCOC(=O)[C@@H]1[C@H]2COc3cc(OC)ccc3[C@@H]2N2C(=O)N(c3ccc(C(F)(F)F)cc3)C(=O)[C@]12C	·	·	·	-5	·	·
O=C(NCCSc1ccccn1)c1ccc(Cl)cc1Cl	4.5*	29	120	6	125	0.7
COc1cc(-c2nc(-c3ccc(C)nc3OC)no2)cc(OC)c1OC	·	-5	·	·	·	1
COc1ccnc(Oc2ccc(F)cc2)c1-c1ncn[nH]1	1.1	-5	-6	-6	104	1.1
CC(C)NC(=O)c1cc(-c2cccs2)on1	4*	8	62	16	122	0.9
CN(C)S(=O)(=O)Oc1cccc(C(=O)Nc2ccc(Cl)c(Cl)c2)c1	4.2*	1	174*	·	137*	1
COc1ccc(NC(=O)Cc2ccccc2)cn1	1.1	-4	9	·	100	1
COc1ccc(C(=O)c2c[nH]c(C(=O)NCc3cccs3)c2)cc1	1	-3	9	6	102	1
COC(=O)c1sc(NC(=O)c2ccc(C)o2)nc1C	1.3	52*	70	·	121	0.5
CC(C)c1nnc(NC(=O)c2cccc(-n3cnnn3)c2)s1	1.1	-3	11	·	102	1
CC1=NN(c2ccccc2)C(=O)/C1=C/c1c(O)n(-c2ccc(F)c(Cl)c2)[nH]c1=O	1.8	31	15	·	142*	0.7
CC(C)NC(=O)C12CC3CC(C1)CC(C(=O)NC(C)C)(C3)C2	1	-4	3	·	96	1
CCCC(=O)Oc1ccc(C2NC(=O)c3ccccc3O2)cc1 (centres undefined)	·	·	·	17	·	·
C/C(=N\NC(=O)c1ccccc1)c1ccccc1F	1	38	95	·	132*	0.6
Fc1ccc(Nc2nc(-c3cccnc3)cs2)cc1	3.6*	26	106	-11	136*	0.7
Cc1cccc(C(=O)O/N=C(\N)c2ccc(Br)cc2)c1	4*	25	31	·	121	0.8
Cc1ccc(C(=O)NNC(=O)CCC(=O)Nc2cc(C)on2)cc1	1	-1	4	·	101	1
CCOC(=O)/C(N=Nc1c(C)n(C)n(-c2ccccc2)c1=O)=C(\C)O	1	-5	4	65*	90	1
CN(C)c1ccc(N=Nc2ccccc2C(=O)OCC(=O)N2CCCCCC2)cc1	0.77	72*	18	·	93	0.3
O=C(Nc1ccc(-c2noc(CCc3ccccc3)n2)cc1)c1ccco1	3.9*	40	173*	-12	136*	0.6
O=C(/C=C/c1cccs1)Nc1nc(-c2ccccc2)cs1	1.3	4	29	-9	114	1
CN1CCN(c2nc(-c3ccccc3)ncc2S(=O)(=O)c2ccccc2)CC1	0.96	-1	13	-8	99	1
Cc1ccccc1NC(=S)N(CCN1CCOCC1)Cc1ccccc1F	1.4	6	-2	-8	98	0.9
O=C(Cn1ncc2c1-c1ccccc1OC2)Nc1ccc(S(=O)(=O)N2CCCCC2)cc1	1	-6	-9	·	100	1.1
SMILES	NF-kB expr up	FLuc inh counter	APP 5'UTR act	Pf gamet viab	STAT1 act	FLuc act counter
CCCOc1ccc(-c2cn3ccccc3n2)cc1[N+](=O)[O-]	4.1*	78*	142*	6	120	0.2
COC(=O)c1ccc(COC(=O)c2[nH]c(C)c(C(C)=O)c2C)o1	0.88	3	-1	-2	79	1
Cc1c(NC(=O)CSCc2c(F)cccc2Cl)c(=O)n(-c2ccccc2)n1C	1.1	-5	4	·	100	1
CCOc1ccc(OCCSc2nc(-c3ccccc3)cc(=O)[nH]2)cc1	1.1	-4	12	-6	103	1
CCC(=O)Nc1nnc(SCCN2CCOCC2)s1	1.3	-4	-13	11	92	1
c1ccc(-c2ccc(SCc3cccnc3)nn2)nc1	1.9	14	64	13	122	0.9
CCCCCCCNC(=O)C1(CC2CC(c3ccc(Cl)cc3)=NO2)CCN(C(=O)c2cc(OCC)c(OCC)c(OCC)c2)CC1 (centres undefined)	·	·	·	2	·	·
CCN(CC)S(=O)(=O)c1ccc(N2CCCCC2)c(C(=O)Nc2ccccc2N2CCOCC2)c1	0.77	-8	9	·	96	1.1
COc1ccccc1/C=C/c1nc(C#N)c(N(C)C)o1	·	·	·	1	·	·
